This is an account of results in ChEMBL document CHEMBL1821604, “Anticancer activity and cDNA microarray studies of a (RS)-1,2,3,5-tetrahydro-4,1-benzoxazepine-3-yl]-6-chloro-9H-purine, and an acyclic (RS)-O,N-acetalic 6-chloro-7H-purine” (Eur J Med Chem, 2011).

Holding throughout (type): functional
Test [1] relates to MCF7. The test can be described thus: Upregulation of CRTAM gene expression in human MCF7 cells at IC50 after 48 hrs by cDNA microarray technique relative to control.
The test system of test [2] is MCF7. As to the kind of experiment: Down regulation of SNTG1 gene expression in human MCF7 cells at IC50 after 48 hrs by cDNA microarray technique relative to control.
Test [3] has as its system MCF7. The test can be described thus: Upregulation of ABCD2 gene expression in human MCF7 cells at IC50 after 48 hrs by cDNA microarray technique relative to control.
The subject of test [4] is MCF7. The test can be described thus: Upregulation of BTBD12 gene expression in human MCF7 cells at IC50 after 48 hrs by cDNA microarray technique relative to control.
Test [5] concerns MCF7. The test can be described thus: Down regulation of TSSK6 gene expression in human MCF7 cells at IC50 after 48 hrs by cDNA microarray technique relative to control.
Test [6] deals with MCF7. The test can be described thus: Down regulation of DKFZp727G131 gene expression in human MCF7 cells at IC50 after 48 hrs by cDNA microarray technique relative to control. The method, boiled down: (§1)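 8 × 10⁶ cells exposed 48 h to compound at its IC50 concentration; total RNA isolated with trizol/chloroform and RNeasy columns including on-column DNase step; RNA quantified by OD 260/280; DMSO-treated cultures as control.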

For test [7], the system named is HT-29. As to the kind of experiment: Down regulation of PGLYRP4 gene expression in human HT-29 cells at IC50 after 48 hrs by cDNA microarray technique relative to control.
The subject of test [8] is MCF7. The test can be described thus: Down regulation of C21orf42 gene expression in human MCF7 cells at IC50 after 48 hrs by cDNA microarray technique relative to control. A digest of the protocol: as §1
Test [9] relates to HT-29. The test can be described thus: Down regulation of FADS6 gene expression in human HT-29 cells at IC50 after 48 hrs by cDNA microarray technique relative to control. The method, boiled down: (§2)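 Cells (8 × 10⁶) were cultured in DMEM with 10% heat-inactivated FBS at 37 °C under 5% CO₂. They were exposed for 48 h to compound at its IC₅₀, with DMSO-treated parallel cultures as controls (final DMSO ≤0.1% v/v). Total RNA was isolated by trizol/chloroform phase separation, RNeasy column cleanup and on-column DNase, then quantified by OD260/OD280. Expression was profiled by cDNA microarray relative to control.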

For test [10], the system named is MCF7. As to the kind of experiment: Upregulation of HMGCS2 gene expression in human MCF7 cells at IC50 after 48 hrs by cDNA microarray technique relative to control.
The test system of test [11] is HT-29. As to the kind of experiment: Upregulation of HOXB8 gene expression in human HT-29 cells at IC50 after 48 hrs by cDNA microarray technique relative to control.
The test system of test [12] is MCF7. The test can be described thus: Down regulation of KIF3B gene expression in human MCF7 cells at IC50 after 48 hrs by cDNA microarray technique relative to control. The method, boiled down: as §2
The test system of test [13] is MCF7. As to the kind of experiment: Down regulation of KIAA1533 gene expression in human MCF7 cells at IC50 after 48 hrs by cDNA microarray technique relative to control. The method, boiled down:
as §2

For test [14], the system named is HT-29. As to the kind of experiment: Down regulation of PARK2 gene expression in human HT-29 cells at IC50 after 48 hrs by cDNA microarray technique relative to control.
Test [15] deals with MCF7. As to the kind of experiment: Down regulation of HLA-DOB gene expression in human MCF7 cells at IC50 after 48 hrs by cDNA microarray technique relative to control. The method, boiled down: as §2
Test [16] has as its system HT-29. As to the kind of experiment: Down regulation of VPS18 gene expression in human HT-29 cells at IC50 after 48 hrs by cDNA microarray technique relative to control.
Test [17] has as its system HT-29. As to the kind of experiment: Upregulation of TP53INP1 gene expression in human HT-29 cells at IC50 after 48 hrs by cDNA microarray technique relative to control.
The test system of test [18] is MCF7. As to the kind of experiment: Down regulation of TAS2R40 gene expression in human MCF7 cells at IC50 after 48 hrs by cDNA microarray technique relative to control.
In test [19] the test system is HT-29. As to the kind of experiment: Down regulation of ZFYVE9 gene expression in human HT-29 cells at IC50 after 48 hrs by cDNA microarray technique relative to control.
Test [20] has as its system HT-29. As to the kind of experiment: Down regulation of AQP3 gene expression in human HT-29 cells at IC50 after 48 hrs by cDNA microarray technique relative to control. The method, boiled down:
as §1

In test [21] the test system is HT-29. The test can be described thus: Down regulation of PRP19 gene expression in human HT-29 cells at IC50 after 48 hrs by cDNA microarray technique relative to control.
Test [22] deals with HT-29. The test can be described thus: Down regulation of PRO1855 gene expression in human HT-29 cells at IC50 after 48 hrs by cDNA microarray technique relative to control.
In test [23] the test system is MCF7. The test can be described thus: Down regulation of RHAG gene expression in human MCF7 cells at IC50 after 48 hrs by cDNA microarray technique relative to control.
Test [24] deals with HT-29. As to the kind of experiment: Down regulation of HBZ gene expression in human HT-29 cells at IC50 after 48 hrs by cDNA microarray technique relative to control. A digest of the protocol: as §2
The test system of test [25] is HT-29. As to the kind of experiment: Down regulation of RHOV gene expression in human HT-29 cells at IC50 after 48 hrs by cDNA microarray technique relative to control. A digest of the protocol: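 HT-29 cells were grown in DMEM with 10% heat-inactivated FBS at 37 °C under 5% CO2. Cultures of 8 × 10⁶ cells were treated for 48 h; controls got DMSO at ≤0.1% v/v final. Cells were detached with PBS-EDTA and total RNA was extracted with trizol/chloroform and RNeasy columns with on-column DNase. RNA was quantified by OD 260/280 before cDNA microarray comparison with control.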

The test system of test [26] is HT-29. The test can be described thus: Down regulation of SFRS5 gene expression in human HT-29 cells at IC50 after 48 hrs by cDNA microarray technique relative to control.
Test [27] has as its system MCF7. The test can be described thus: Down regulation of PARP9 gene expression in human MCF7 cells at IC50 after 48 hrs by cDNA microarray technique relative to control.
Test [28] relates to MCF7. The test can be described thus: Upregulation of GABARAPL1 gene expression in human MCF7 cells at IC50 after 48 hrs by cDNA microarray technique relative to control.
The subject of test [29] is MCF7. The test can be described thus: Down regulation of C11orf8 gene expression in human MCF7 cells at IC50 after 48 hrs by cDNA microarray technique relative to control. A digest of the protocol:
as §1

For test [30], the system named is HT-29. The test can be described thus: Down regulation of BAZ2A gene expression in human HT-29 cells at IC50 after 48 hrs by cDNA microarray technique relative to control. The method, boiled down: as §1
For test [31], the system named is HT-29. As to the kind of experiment: Down regulation of PRPS1 gene expression in human HT-29 cells at IC50 after 48 hrs by cDNA microarray technique relative to control.
Test [32] concerns HT-29. The test can be described thus: Down regulation of LIR9 gene expression in human HT-29 cells at IC50 after 48 hrs by cDNA microarray technique relative to control. A digest of the protocol: as §2
Test [33] concerns HT-29. The test can be described thus: Down regulation of POLE gene expression in human HT-29 cells at IC50 after 48 hrs by cDNA microarray technique relative to control.
The subject of test [34] is HT-29. The test can be described thus: Down regulation of KELCHL gene expression in human HT-29 cells at IC50 after 48 hrs by cDNA microarray technique relative to control. A digest of the protocol:
as §2

The subject of test [35] is HT-29. The test can be described thus: Down regulation of CARHSP1 gene expression in human HT-29 cells at IC50 after 48 hrs by cDNA microarray technique relative to control. A digest of the protocol:
as §1

For the molecule `COC(CN(c1ccccc1CO)S(=O)(=O)c1ccccc1[N+](=O)[O-])n1cnc2ncnc(Cl)c21` (racemic), the “fold change (FC)” value with MCF7 [1] is 2.09; in the test on MCF7 [2] it was -2.46; with MCF7 [3], 2.25; with MCF7 [4], 3.24; in the test with MCF7 [5], -2.43; with MCF7 [6], -2.03. Further, the “fold change (FC)” value with HT-29 [7] was -2.02; in the test with MCF7 [8], -2.31; with HT-29 [9], -2.34; in the test on MCF7 [10], 2.39; with HT-29 [11], 2.11; in the test with MCF7 [12], -2.14. In addition, the entries for the “fold change (FC)” value with MCF7 [13], with HT-29 [14] and in the test on MCF7 [15] were -2.09, -2.96 and -2.26, respectively.

For the molecule `O=C(OCC1c2ccccc2-c2ccccc21)N1CC(n2cnc3c(Cl)ncnc32)OCc2ccccc21` (racemic), the “fold change (FC)” value with HT-29 [16] is -2.04; with HT-29 [17] it was 2.58; in the test with MCF7 [18], -2.85; with HT-29 [19], -2.52; with HT-29 [20], -2.53; in the test on HT-29 [21], -3.33. Further, the “fold change (FC)” value is given as -2 with HT-29 [22]; -6.26 in the test with MCF7 [23]; -2.84 with HT-29 [24]; -2.07 with HT-29 [25]; -2.06 in the test on HT-29 [26]; -3.23 with MCF7 [27]. Also, the “fold change (FC)” value is 2.07 in the test on MCF7 [28]; -2.88 in the test on MCF7 [29]; -2.65 in the test with HT-29 [30]; -2.68 with HT-29 [31]; -2.08 in the test on HT-29 [32]; -2.12 in the test on HT-29 [33]. In addition, the entries for the “fold change (FC)” value with HT-29 [34] and in the test on HT-29 [35] were -2.02 and -2.12, respectively.
